Only some compounds are listed: those with a hit (about 4.3% of all), similar ones and a draw of the others.
GalR3 antagonist: blocks the human galanin receptor 3; hit rate 0.44% among 360,000; O60755; inhibition, % at 3 µM; HEK293 GalR3-CNG cAMP membrane potential fluorescence; galR3 body fused to GalR1 C-terminus;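 active means inhibition above the screen-wide average plus 3 SD, cut at about 13% in these data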;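 further: forskolin and galanin both at EC90 stimulate the cells; cAMP rise reported by CNG channel membrane potential dye signal; 0% = forskolin plus galanin with DMSO and 100% = forskolin alone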
TAAR1 antagonist: human TAAR1 antagonism; hit rate 1.5% among 360,000; inhibition, % at 3 µM; CHO RD-HGA16 TAAR1, Fluo-8 calcium fluorescence, antagonist; Q96RJ0;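 active means inhibition above a per-plate cutoff, the mean inhibition of test compounds on that plate plus 3 SD, cut at about 49% in these data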;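 further: 0% = DMSO plus EC80 beta-PEA response and 100% = DMSO alone without agonist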
Target sequence (Q96RJ0 whole entry, looked up): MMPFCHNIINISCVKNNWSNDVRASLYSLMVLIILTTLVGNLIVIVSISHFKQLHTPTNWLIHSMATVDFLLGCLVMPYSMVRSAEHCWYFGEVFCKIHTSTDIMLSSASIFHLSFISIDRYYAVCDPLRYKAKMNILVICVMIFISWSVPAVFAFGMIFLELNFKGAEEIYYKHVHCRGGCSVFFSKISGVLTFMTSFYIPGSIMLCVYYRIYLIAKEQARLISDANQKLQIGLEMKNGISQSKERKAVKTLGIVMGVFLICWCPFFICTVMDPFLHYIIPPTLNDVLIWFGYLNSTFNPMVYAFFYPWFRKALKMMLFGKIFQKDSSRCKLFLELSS
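Test system – hTAAR1-expressing CHO RD-HGA16 cells, Gα16-coupled · Reagent – β-PEA at EC80 concentration, post-compound challenge · Compound dosing – 3 µM, single point · Timing – 140 s kinetic read after compound, 140 s after agonist · Detection – Fluo-8 intracellular calcium dye fluorescence, real-time kinetic reads · Control set – DMSO and EC80 PEA controls · Repeats – n of 1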
TAAR1 agonist: human TAAR1 agonism. activation, % at 3 µM. CHO RD-HGA16 TAAR1, Fluo-8 calcium fluorescence; vehicle wells 0%, saturating PEA agonist 100%. hit rate 0.99% among 360,000. Q96RJ0;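 active means activation above the mean activation of all test compounds in the run plus 3 SD, cut at about 38% in these data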
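Assay system: CHO-derived RD-HGA16 cells with stable Gα16 and human TAAR1; timing: 17-24 h seeding, 75 min 37 °C dye, 30 min RT; read-out: % activation from peak over basal fluorescence ratio, DMSO-to-PEA scaled; measured by: kinetic Fluo-8 calcium fluorescence; benchmarks: low control DMSO, high control PEA (EC100); doses: 3 µM single concentration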
OX1R antag-1: human HCRTR1 antagonism; O43613; CHO/OX1R cells, Fluo-8 calcium fluorescence, orexin A; inhibition, % at 5 µM; hit rate 0.43% among 330,000; AID 434989;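 active means inhibition above its plate's threshold, mean inhibition of all tested compounds on the plate plus 3 SD, cut at about 37% in these data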;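 further: 0% = orexin A challenge wells and 100% = SB-334867-A antagonist wells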
Target sequence (O43613 whole entry, looked up): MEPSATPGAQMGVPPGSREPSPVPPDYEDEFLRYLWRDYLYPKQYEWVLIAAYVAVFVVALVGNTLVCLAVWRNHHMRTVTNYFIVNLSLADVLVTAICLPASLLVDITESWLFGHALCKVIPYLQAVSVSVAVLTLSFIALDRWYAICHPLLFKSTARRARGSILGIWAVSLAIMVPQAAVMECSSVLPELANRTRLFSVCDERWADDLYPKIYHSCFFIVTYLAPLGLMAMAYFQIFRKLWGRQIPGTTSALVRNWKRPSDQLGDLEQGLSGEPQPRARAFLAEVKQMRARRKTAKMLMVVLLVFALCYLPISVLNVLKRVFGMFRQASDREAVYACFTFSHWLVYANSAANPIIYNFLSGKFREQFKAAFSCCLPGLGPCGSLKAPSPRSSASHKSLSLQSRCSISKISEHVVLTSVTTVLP
CHO parental Ca: counter-screen for OX1R antagonists: effect in parental CHO cells. parental CHO-K1, ATP-induced calcium, Fluo-8 fluorescence. inhibition, % at 5.6 µM. hit rate 0.63% among 330,000;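 active means inhibition above that plate's mean sample inhibition plus 3 SD, cut at about 26% in these data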;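 further: 0% = ATP-challenged DMSO wells and 100% = DMSO wells without ATP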
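Test system: untransfected parental CHO cell line. Compound: one dose, 5.6 µM nominal. Detection: intracellular calcium via Fluo-8 no-wash fluorescent dye. Measure: % inhibition. Benchmarks: ATP-challenged DMSO wells low, unchallenged DMSO wells high.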
OX1R antag-2: blocks the human orexin 1 receptor | O43613 | OX1R-expressing cells, FRET antagonist read-out | inhibition, % at 6.6 µM | hit rate 1.8% among 330,000 | AID 485270; in the data active means inhibition mostly above about 38%, no sharp cut-off; inactive means mostly below about 40%;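 further: 0% = agonist challenge alone and 100% = reference antagonist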
TAAR1 ag conf: confirmation of human TAAR1 agonists. shares compounds with TAAR1 agonist. CHO RD-HGA16 TAAR1, Fluo-8 calcium fluorescence; scaled: DMSO 0%, maximal phenethylamine 100%. activation, % at 3 µM. hit rate 82% among 2,400. AID 651783;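 active means activation above a cutoff set at the run's mean compound activation plus 3 SD, cut at about 39% in these data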
Ga16 nonsel ag: nonselective agonism, TAAR1 counter-screen; activation, % at 3 µM; shares compounds with TAAR1 agonist; CHO-Ga16 parental, Fluo-8 calcium fluorescence; normalized to maximal ATP response, DMSO zero; hit rate 50% among 2,400; AID 651787;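 active means activation above the run cutoff, the mean activation over all tested wells plus 3 SD, cut at about 12% in these data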;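 further: 0% = DMSO wells and 100% = maximal ATP response on the peak over basal ratio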
TAAR1 desensitize: TAAR1 response desensitization, agonist counter-screen; inhibition, % at 3 µM; AID 651951; CHO RD-HGA16 hTAAR1, Fluo-8 calcium, beta-PEA response inhibition; hit rate 46% among 2,400; shares compounds with TAAR1 agonist;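 active means inhibition above the run cutoff, the mean inhibition of all test compounds plus 3 SD, cut at about 49% in these data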;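 further: beta-PEA stimulus applied at its EC80; loss of beta-PEA calcium signal after compound pretreatment read as receptor desensitization; 0% = DMSO with beta-PEA at EC80 and 100% = DMSO alone without agonist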
Ga16 nonsel ant: nonselective Ga16 antagonist in TAAR1 agonist counter-screen; CHO-Ga16 ATP-induced calcium, Fluo-8 fluorescence; hit rate 39% among 2,400; inhibition, % at 3 µM; shares compounds with TAAR1 agonist;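 active means inhibition above the plate's mean compound inhibition plus 3 SD, computed per plate, cut at about 22% in these data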;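 further: 0% = EC80 ATP with DMSO and 100% = DMSO wells without ATP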
* hit, by the source's call.

How did C=CCN=C1NC(c2cccc(Cl)c2)C(C(=O)OC)=C(C)N1Cc1cccc(C(F)(F)F)c1 (configuration not stated) do in these assays?
GalR3 antagonist: -2.3; TAAR1 antagonist: 81.2*; TAAR1 agonist: 67.1*; TAAR1 ag conf: 35.8; Ga16 nonsel ag: 27.0*; TAAR1 desensitize: 56.3*; Ga16 nonsel ant: 51.2*

How did NS(=O)(=O)c1ccc(CCNC(=O)CCC(=O)c2cccs2)cc1 do in these assays?
GalR3 antagonist: -0.7; TAAR1 antagonist: -10.7; TAAR1 agonist: 5.0; OX1R antag-1: -2.7; CHO parental Ca: -1.9; OX1R antag-2: 9.4

What do the screens show for `COc1cc(N2C[C@@]3(O)CC[C@@H](O)[C@@H](OC)[C@@H]3[C@@](C)(O)[C@@H]2CC=C(C)C)cc(OC)c1OC`?
GalR3 antagonist: -7.2; TAAR1 antagonist: 1.0; TAAR1 agonist: 1.3

What do the screens show for `CC1CN(C(=O)NCc2ccccc2)c2cc(Cl)ccc2O1` (configuration not stated)?
GalR3 antagonist: -10.9; TAAR1 antagonist: 0.8; TAAR1 agonist: -0.8

Results for Cc1ccc(-n2nnnc2SCC(=O)c2c(N)n(C3CC3)c(=O)[nH]c2=O)c(C)c1 ?
GalR3 antagonist: -3.2; TAAR1 antagonist: -17.9; TAAR1 agonist: 54.7*; OX1R antag-1: -20.2; CHO parental Ca: -20.1; OX1R antag-2: 4.8; TAAR1 ag conf: 24.2; Ga16 nonsel ag: 7.7; TAAR1 desensitize: -6.4; Ga16 nonsel ant: -8.9

How did Cn1c(=O)cc(Nc2ccc(Cl)cc2)[nH]c1=O do in these assays?
GalR3 antagonist: -12.6; TAAR1 antagonist: 7.9; TAAR1 agonist: 48.5*; OX1R antag-1: 1.2; CHO parental Ca: 9.7; OX1R antag-2: 4.4; TAAR1 ag conf: 66.9*; Ga16 nonsel ag: -0.2; TAAR1 desensitize: 44.3; Ga16 nonsel ant: 13.2

Results for CS(=O)(=O)N(Cc1ccccc1)c1ccc(C(=O)N2CCc3ccccc3C2)cc1 ?
GalR3 antagonist: -2.8; TAAR1 antagonist: 91.4*; TAAR1 agonist: 93.0*; OX1R antag-1: -29.9; CHO parental Ca: -9.5; OX1R antag-2: 8.4; TAAR1 ag conf: 101.3*; Ga16 nonsel ag: 8.5; TAAR1 desensitize: 96.7*; Ga16 nonsel ant: 24.5*

What do the screens show for `C=CCSc1nnc2c(n1)OC(c1cccnc1)N(C(C)=O)c1ccccc1-2` (configuration not stated)?
GalR3 antagonist: -7.0; TAAR1 antagonist: -4.0; TAAR1 agonist: 8.0; OX1R antag-1: -17.8; CHO parental Ca: -10.7; OX1R antag-2: 39.0

What do the screens show for `NNC(=O)c1nc(-c2ccccc2)cc(-c2ccccc2)n1`?
GalR3 antagonist: -11.1; TAAR1 antagonist: 32.8; TAAR1 agonist: 2.2

What do the screens show for `O=C(Nc1ccc(Nc2ccncc2)cc1)c1ccc(Nc2ccnc3ccc([N+](=O)[O-])cc23)cc1[N+](=O)[O-]`?
GalR3 antagonist: 11.9; TAAR1 antagonist: -11.7; TAAR1 agonist: 1.0; OX1R antag-1: 1.1; CHO parental Ca: -6.6; OX1R antag-2: 16.1

How did CCC(=O)NNC(=O)c1cc(COc2cc(Cl)cc(Cl)c2)on1 do in these assays?
GalR3 antagonist: 1.0; TAAR1 antagonist: 19.2; TAAR1 agonist: 55.5*; OX1R antag-1: -4.5; CHO parental Ca: -13.6; OX1R antag-2: -1.9; TAAR1 ag conf: 39.8*; Ga16 nonsel ag: 21.5*; TAAR1 desensitize: 21.0; Ga16 nonsel ant: 16.3

Results for c1ccc(CCNCCCOc2cccc3ccccc23)cc1 ?
GalR3 antagonist: -3.7; TAAR1 antagonist: 43.5; TAAR1 agonist: 57.1*; OX1R antag-1: -20.2; CHO parental Ca: -4.0; OX1R antag-2: 8.8; TAAR1 ag conf: 95.1*; Ga16 nonsel ag: 26.4*; TAAR1 desensitize: 87.0*; Ga16 nonsel ant: 33.5*

What do the screens show for `COc1ccc(NC(=O)CSc2nc3c(c(=O)n2-c2ccccc2OC)SCC3)cc1`?
TAAR1 antagonist: -46.8; TAAR1 agonist: -1.6; OX1R antag-1: -19.1; CHO parental Ca: -4.7; OX1R antag-2: 3.2

What do the screens show for `COCCCNC(=O)c1ccc([N+](=O)[O-])cc1`?
GalR3 antagonist: -3.1; TAAR1 antagonist: -2.8; TAAR1 agonist: 5.0; OX1R antag-1: -6.4; CHO parental Ca: 1.3; OX1R antag-2: 42.4

Results for C=CC[C@H](CC(=O)NCCO)C(=O)N[C@H](COC(=O)[C@@H](CC=C)CC(=O)OC(C)(C)C)Cc1c[nH]c2ccccc12 ?
GalR3 antagonist: 6.9; TAAR1 antagonist: 33.8; TAAR1 agonist: 9.9; OX1R antag-1: -34.2; CHO parental Ca: -16.9; OX1R antag-2: 11.9

How did CCCOc1ccc(OC(=O)c2ccc(Br)o2)cc1 do in these assays?
GalR3 antagonist: -5.2; TAAR1 antagonist: 101.6*; TAAR1 agonist: 136.8*; OX1R antag-1: 66.9*; CHO parental Ca: 55.6*; OX1R antag-2: 32.5; TAAR1 ag conf: 114.6*; Ga16 nonsel ag: 94.6*; TAAR1 desensitize: 85.5*; Ga16 nonsel ant: 79.1*

What do the screens show for `CC(C)(C)c1ccc(C(=O)NNC(=S)NC(=O)c2cccnc2)cc1`?
GalR3 antagonist: -4.7; TAAR1 antagonist: 35.3; TAAR1 agonist: 85.9*; OX1R antag-1: -0.4; CHO parental Ca: -6.7; OX1R antag-2: 5.5; TAAR1 ag conf: 49.2*; Ga16 nonsel ag: 46.9*; TAAR1 desensitize: 38.4; Ga16 nonsel ant: 27.6*

Results for CC1CC(C)(C)CC2(C1)NC(=O)N(CC(=O)N(Cc1ccccc1)c1ccccc1)C2=O (configuration not stated) ?
GalR3 antagonist: -4.2; TAAR1 antagonist: -5.6; TAAR1 agonist: -0.6; OX1R antag-1: -35.0; CHO parental Ca: -25.5; OX1R antag-2: 15.4

How did C[C@@H](C(=O)Nc1ccc2ccccc2c1)[C@@H]1C[C@@]1(C)[C@@H](NC(=O)c1ccccc1)c1ccccc1 do in these assays?
GalR3 antagonist: -4.0; TAAR1 antagonist: 4.8; TAAR1 agonist: 10.4; OX1R antag-1: -19.1; CHO parental Ca: -14.1; OX1R antag-2: 21.3

How did Cc1sc(NC(=O)c2ccco2)c(C(c2cccnc2)N2CCC(C)CC2)c1C (configuration not stated) do in these assays?
GalR3 antagonist: -4.0; TAAR1 antagonist: 27.1; TAAR1 agonist: 62.1*; OX1R antag-1: 3.6; CHO parental Ca: -25.5; OX1R antag-2: 1.5; TAAR1 ag conf: 54.3*; Ga16 nonsel ag: 21.7*; TAAR1 desensitize: 38.1; Ga16 nonsel ant: 23.0*

Assay outcomes (PubChem)
